Compound activity from PubChem.
Compounds with a hit are over-represented: about 1.9% of the library has one in this group of screens.
proCasp7 act: counter-screen for procaspase-3 activators: activators of human procaspase-7. recombinant procaspase-7, Ac-DEVD-pNA absorbance 405 nm; D23A/D198A/D206A triple mutant, cannot self-cleave; scale: DMSO 0, 5 µM enzyme 100. activation, % at 8.5 µM. actives 0.093% (n = 330,000). AID 463210;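 active = percent activation above the screen-wide mean plus 3 SD, cut at about 25% in these data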
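Assay system – Uncleavable procaspase-7 mutant enzyme · Quantity – 2 µM procaspase-7 mutant as dispensed · Times – 1 h preincubation, 2 h reaction · Dosing – single nominal 8.5 µM compound dose, 0.8% DMSO final · Buffer or medium – Zinc-free 50 mM HEPES buffer, pH 7.4, with NaCl and Triton X-100 · Detection – Epi-absorbance of released pNA at 405 nm, two timepoints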
PLCb3 inh: blocks human PLC-beta3 enzyme activity | inhibition, % at 12.2 µM | Q01970 | actives 0.18% (n = 370,000) | Purified PLC-beta3, fluorogenic substrate, fluorescence; in the data active = inhibition above about 11%;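 also: 0% = median of compound wells on plate and 100% = full blocker control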
proCasp3 act: activates human procaspase-3 | P42574 | actives 0.11% (n = 330,000) | activation, % at 8.5 µM | AID 463141 | recombinant procaspase-3 D3A, Ac-DEVD-pNA absorbance 405 nm;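 active = activation above the mean of all tested compounds plus 3 SD, cut at about 21% in these data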;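 also: 0% = DMSO alone and 100% = DMSO wells spiked with extra 5 µM PC-3 D3A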
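Assay system – Procaspase-3 D3A mutant, all three cleavage aspartates alanine · Controls – DMSO-only low control, 5 µM PC-3 D3A high control · Schedule – 1 h compound preincubation, 2 h substrate hydrolysis at 25 °C · Signal – 405 nm absorbance of p-nitroaniline, reads at 0 and 120 min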
sPLA2-III inh: Blocks human group III sPLA2 activity; Q9NZ20; QFRET BODIPY PC-A2 liposome hydrolysis, fluorescence; inhibition, % at 12.2 µM; actives 0.56% (n = 370,000);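 active = inhibition above mean plus 3 SD of compounds lying within the high and low control bounds, cut at about 19% in these data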;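 also: 0% = median of test compound wells and 100% = no enzyme DMSO wells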
Arrestin-AP2 inh: human beta-arrestin and AP2 interaction inhibition. FITC-arrestin peptide / GST-AP2 beads, flow cytometry; AP2 beta2 appendage carries R879A mutation. inhibition, % at 10 µM. actives 0.31% (n = 340,000). AID 504490;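 active = inhibition above a set limit, near 3 SD of compounds lacking own fluorescence, cut at about 54% in these data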;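 also: plate controls were DMSO wells for no effect and 5 µM unlabelled arrestin peptide for full effect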
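system = GST-tagged AP2 beta2-adaptin appendage (R879A) on 4 µm glutathione beads | reagent = FITC-labelled arrestin peptide probe, 50 nM final | schedule = compound with beads 12 min RT, then probe 1 h RT | signal = HyperCyt-sampled flow cytometry, FL1 channel, ex 488/em 535 nm | read-out = percent response from loss of bead-bound FITC fluorescence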
PLCg1 inh: blocks human PLC-gamma1 enzyme activity; P19174; purified PLC-gamma1, fluorogenic substrate, fluorescence; inhibition, % at 12.2 µM; actives 0.84% (n = 370,000); AID 720700; in the data active = inhibition above about 9.5%
Target sequence (P19174 whole entry, looked up): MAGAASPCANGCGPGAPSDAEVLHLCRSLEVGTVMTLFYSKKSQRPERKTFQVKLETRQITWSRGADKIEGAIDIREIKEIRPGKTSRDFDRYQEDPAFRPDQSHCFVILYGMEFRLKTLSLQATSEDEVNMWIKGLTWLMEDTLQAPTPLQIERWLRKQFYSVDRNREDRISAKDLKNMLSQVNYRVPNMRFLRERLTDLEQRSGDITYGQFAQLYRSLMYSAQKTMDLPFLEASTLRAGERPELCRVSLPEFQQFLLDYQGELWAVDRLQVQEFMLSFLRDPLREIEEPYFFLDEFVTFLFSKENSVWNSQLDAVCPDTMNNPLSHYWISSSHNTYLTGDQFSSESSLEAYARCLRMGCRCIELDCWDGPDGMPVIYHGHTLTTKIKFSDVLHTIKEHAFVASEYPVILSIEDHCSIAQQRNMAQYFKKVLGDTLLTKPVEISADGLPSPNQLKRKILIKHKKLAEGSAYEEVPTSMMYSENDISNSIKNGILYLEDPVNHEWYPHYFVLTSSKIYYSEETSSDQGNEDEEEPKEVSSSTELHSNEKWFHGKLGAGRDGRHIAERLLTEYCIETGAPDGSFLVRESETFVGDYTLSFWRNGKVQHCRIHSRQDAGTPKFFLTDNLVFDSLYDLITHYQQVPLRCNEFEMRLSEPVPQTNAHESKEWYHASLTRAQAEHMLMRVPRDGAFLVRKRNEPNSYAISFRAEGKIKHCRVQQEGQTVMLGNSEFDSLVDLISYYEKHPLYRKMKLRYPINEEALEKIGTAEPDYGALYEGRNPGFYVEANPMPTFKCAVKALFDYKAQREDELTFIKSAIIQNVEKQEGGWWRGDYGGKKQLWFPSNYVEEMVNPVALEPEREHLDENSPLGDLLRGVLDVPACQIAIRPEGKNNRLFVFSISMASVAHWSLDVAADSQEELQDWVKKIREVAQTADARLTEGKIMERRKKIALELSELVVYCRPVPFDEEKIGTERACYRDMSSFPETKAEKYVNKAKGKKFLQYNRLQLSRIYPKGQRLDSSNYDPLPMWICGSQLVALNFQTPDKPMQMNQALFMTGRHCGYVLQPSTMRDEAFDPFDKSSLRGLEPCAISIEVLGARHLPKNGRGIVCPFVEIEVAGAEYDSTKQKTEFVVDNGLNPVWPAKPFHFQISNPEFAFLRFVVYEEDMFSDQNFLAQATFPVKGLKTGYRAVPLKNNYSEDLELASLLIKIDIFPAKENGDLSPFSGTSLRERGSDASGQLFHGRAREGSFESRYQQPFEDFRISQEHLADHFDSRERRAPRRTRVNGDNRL
Arr AP2 CP1: human beta-arrestin and AP2 interaction inhibition, cherry pick | shares compounds with Arrestin-AP2 inh | GST-AP2 beads, FITC arrestin peptide binding, flow cytometry; GST-fused beta2-adaptin appendage, R879A mutant | inhibition, % at 10 µM | actives 2% (n = 1,300) | AID 504908;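 active = inhibition above a set limit, roughly 3 SD of non-fluorescent compound noise, cut at about 38% in these data; inactive = inhibition at or below that limit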;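 also: loss of bead fluorescence from 50 nM FITC arrestin peptide bound to appendage; 0% = negative control wells and 100% = excess unlabelled arrestin peptide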
GST-FITC bead: counter-screen for beta-arrestin AP2 inhibitors: GST-GSH bead binding; inhibition, % at 10 µM; actives 2% (n = 1,300); shares compounds with Arrestin-AP2 inh; AID 588338; GST-fluorescein binding to GSH beads, fluorescence;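 active = inhibition above 50%, about 3 SD of the inhibition seen with non-fluorescent compounds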;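 also: fluorescein maleimide labelled GST captured on 4 micron glutathione beads; higher means more loss of bead fluorescence from quenching or blocked binding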
An asterisk follows results filed as active; / = no result shown.

SMILES	proCasp7 act	PLCb3 inh	proCasp3 act	sPLA2-III inh	Arrestin-AP2 inh	PLCg1 inh	Arr AP2 CP1	GST-FITC bead
COc1ccc(Cn2cc(COC(=O)N3CCOCC3)nn2)cc1	/	-2.3	/	6.4	/	0.1	/	/
CN(C)S(=O)(=O)c1ccc(NC(=O)C2CCCN(C(=O)c3ccc(Cl)cc3)C2)cc1 (stereo not drawn)	12.8	3.8	10.6	-25.1	56.0*	2.0	-1.7	-4.8
NC(=O)c1cnn(-c2cccc(Cl)c2)c1N	4.8	-5.7	8.6	-3.7	22.3	2.4	/	/
Cc1noc(C)c1S(=O)(=O)Nc1ccc2c(c1)C(=O)N([C@H](C)CO)C[C@H](C)[C@@H](CN(C)Cc1ccc(C(=O)O)cc1)O2	4.5	-7.7	5.1	10.0	60.1*	-4.2	6.8	10.4
c1ccc(OCc2nnnn2-c2ccccc2)cc1	6.3	1.6	-2.6	-3.7	2.9	-0.3	/	/
COc1cccc(-n2nc3c(=S)[nH]nc(C)c3c2C)c1	10.4	4.1	-2.1	4.0	85.1*	1.9	16.6	-3.5
CC(=O)NC(=S)Nc1ccc(NC(=S)NC(=O)/C=C/c2ccco2)cc1	5.6	0.6	-9.0	1.9	26.9	0.1	/	/
Cc1ccc2nc(-c3ccc(NC(=O)CSc4nnc(-c5ccccc5)n4Cc4ccco4)cc3)sc2c1	/	-74.5	/	-16.3	/	-42.4	/	/
CC1CCCN(C2(O)C(=O)Nc3ccc(Cl)cc32)C1 (stereo not drawn)	3.9	-6.0	-2.5	-3.7	57.0*	1.5	12.4	-1.2
Cc1ccc(NC(=O)COc2nsnc2N2CCOCC2)cc1Cl	-0.1	-1.8	-6.8	1.9	-11.1	4.3	/	/
Nc1nc(NCc2ccccc2)nc(NCCO)c1[N+](=O)[O-]	2.5	-5.6	-1.0	14.0	56.4*	4.6	-6.3	-7.5
O=C(C1CCN(S(=O)(=O)c2ccc(Cl)cc2)CC1)N1CCCC1	8.0	3.2	5.4	3.7	1.6	3.7	/	/
Oc1c(C=C2N=c3ccccc3=N2)sc(=S)n1C1CCCC1	-24.3	-41.1	3.8	10.5	110.3*	-29.4	-1.9	-0.7
CCOC(=O)c1ccc(N=c2sc(C(=O)OC)cc(=O)n2C2CC2)cc1	1.1	2.8	-0.7	-1.5	106.2*	3.4	1.1	89.3*
COC(=O)Cc1ccc(NC(=S)N2CCN(C)CC2)cc1	3.2	-1.4	-6.0	4.5	-3.6	4.3	/	/
O=c1[nH]c(CO)nc2c1oc1ccccc12	12.7	2.9	-1.0	-4.6	72.5*	0.8	-9.0	8.7
CCOC(=O)Cn1c(=NC(=O)c2cccs2)sc2cc(C(=O)OC)ccc21	2.9	-7.0	1.9	10.2	106.4*	-4.8	-4.9	/
C/C(CCC12CC3CC(CC(C3)C1)C2)=N\NC(N)=S	2.1	-3.7	-8.9	7.3	-4.7	1.1	/	/
COc1cccc(-n2c(-c3ccco3)nc3nc4ccccc4nc32)c1	-7.4	-21.2	-2.8	7.2	75.3*	-15.9	64.8*	174.4*
CCOc1ccc(C(=O)NCC(=O)NNC(=O)C2COc3ccccc3O2)cc1OCC (stereo not drawn)	-4.8	-5.9	-4.5	5.2	65.1*	2.9	1.4	-20.5
O=c1ccc(-c2ccc(S(=O)(=O)NCC3CCN(Cc4ccccc4F)CC3)s2)n[nH]1	2.1	-6.5	2.4	-22.4	13.0	-3.7	/	/
